Tests used:
[1] = biological target: T1, ATP-dependent translocase ABCB1 (Homo sapiens, UniProt P08183); assay: Inhibition of P-gp overexpressed in human 12D7-MDR cells assessed as inhibition of calcein-AM efflux after 30 mins by flow cytometry; format: cell-based; conditions: for inhibition (INH): human, 0.5 h
Procedure, shortened: (§1)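 12D7-MDR cells (RPMI 1640, 10% FBS, 37 °C, 5% CO2), 125,000 in suspension in BME with calcein-AM 0.25 µM or NBD-Aba 5 µM final, plus increasing inhibitor concentrations, 30 min at 37 °C, DMSO held at 1%. Controls: GF120918 1 µM (positive), 1% DMSO (negative). Cells resuspended in ice-cold PBS pH 7.4; FL1 flow cytometry, 10,000 cells per point; IC50 from mean fluorescence.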

[2] = biological target: T1, ATP-dependent translocase ABCB1; assay: Inhibition of P-gp in human CMEC/D3 cells assessed as inhibition of NBD-Aba efflux after 30 mins by flow cytometry; format: cell-based
Procedure, shortened: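 hCMEC/D3 brain endothelial cells with endogenous P-gp, grown in supplemented EGM-2 on collagenated flasks. 125,000 cells in suspension in BME with NBD-Aba 5 µM final and increasing inhibitor concentrations, 30 min at 37 °C, 1% DMSO constant. GF120918 1 µM served as positive control. Cells resuspended in ice-cold PBS; FL1 flow cytometry on 10,000 cells; IC50 from mean fluorescence.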

[3] = biological target: T1, ATP-dependent translocase ABCB1; assay: Inhibition of P-gp overexpressed in human 12D7-MDR cells assessed as inhibition of NBD-Aba efflux after 30 mins by flow cytometry; format: cell-based; conditions: for inhibition (INH): human, 0.5 h; procedure, shortened: as §1
[4] = biological target: T1, ATP-dependent translocase ABCB1; assay: Inhibition of P-gp in human MCF7/DX1 cells assessed as cellular accumulation of doxorubicin after 30 mins by flow cytometry; format: cell-based; conditions: mcf7/dx1, 0.5 h
Procedure, shortened: (§2)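 MCF-7/DX1 cells are maintained with 1 µM doxorubicin. 125,000 cells in BME, pretreated with substrate (BODIPY-prazosin 0.5 µM, NBD-Aba 5 µM or doxorubicin 3 µM final), then incubated with increasing inhibitor concentrations for 30 min at 37 °C in 1% DMSO. For doxorubicin, cells are re-pelleted and incubated a further 30 min in inhibitor-containing BME. Read-out: flow cytometry, FL1 for BODIPY-prazosin and NBD-Aba, FL2 (585/42) for doxorubicin; IC50 from mean fluorescence. GF120918 1 µM as positive control.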

[5] = biological target: T1, ATP-dependent translocase ABCB1; assay: Inhibition of P-gp in human MCF7/DX1 cells assessed as cellular accumulation of NBD-Aba at 20 uM by confocal laser microscopy; format: cell-based; conditions: mcf7/dx1, 20 µM
Procedure, shortened: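 Confocal microscopy of MCF-7/DX1 cells given NBD-Aba 5 µM, with or without inhibitor at 20 µM.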

P-gp (ABCB1) = P-gp (ABCB1) (Homo sapiens, UniProt P08183); assay: Ratio of inhibition of P-gp in human CMEC/D3 cells using NBD-Aba as substrate to inhibition of P-gp in human MCF7/DX1 cells using NBD-Aba as substrate; format: cell-based; conditions: CMEC/D3 cells and MCF7/DX1 cells, probe NBD-Aba
[6] = biological target: T1, ATP-dependent translocase ABCB1; assay: Inhibition of P-gp in human MCF7/DX1 cells assessed as cellular accumulation of [3H]-daunomycin after 30 mins by scintillation counting analysis; format: cell-based; conditions: mcf7/dx1, 40 min, in the assay text read “40 mins” for “30 mins”
Procedure, shortened: (§3)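 MCF-7/DX1 cells, 500,000 per well, seeded the day before and washed with ice-cold PBS. Incubated 40 min at 37 °C in BME with 5% calf serum, 0.25 µCi/mL [3H]-daunomycin and varying inhibitor concentrations; GF120918 1 µM as positive control. Cells washed, trypsinized 1 h at 37 °C, then scintillation counted. Counts normalized per 10,000 cells; IC50 from fitted concentration–response curves.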

[7] = biological target: T1, ATP-dependent translocase ABCB1; assay: Inhibition of P-gp in human MCF7/DX1 cells assessed as cellular accumulation of BODIPY-prazosin after 30 mins by flow cytometry; format: cell-based; conditions: mcf7/dx1, 0.5 h; procedure, shortened: as §2
[8] = biological target: T1, ATP-dependent translocase ABCB1; assay: Displacement of [125I]-iodoarylazidoprazosin from human P-gp expressed in baculovirus-infected insect Sf9 cells incubated for 10 mins followed by UV light illumination for 20 mins by autoradiography
Procedure, shortened: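 Crude membranes (25 µg) from Sf9 cells infected with BV-MDR1 expressing human P-gp (72 h at 27 °C). Incubated 10 min at room temperature in the dark in 50 mM Tris-HCl pH 7.5 with 1 mM DTT and protease inhibitors, with [125I]-IAAP (~2200 Ci/mmol) and increasing inhibitor, then photo-crosslinked. Controls: 2.5% DMSO or GF120918 10 µM. Autoradiography and densitometry; values as percent of DMSO control, IC50 fitted.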

[9] = biological target: T1, ATP-dependent translocase ABCB1; assay: Inhibition of P-gp in human MCF7/DX1 cells assessed as cellular accumulation of NBD-Aba after 30 mins by flow cytometry; format: cell-based; conditions: mcf7/dx1, 0.5 h; procedure, shortened: as §2
[10] = biological target: T1, ATP-dependent translocase ABCB1; assay: Ratio of inhibition of P-gp overexpressed in human 12D7-MDR cells using NBD-Aba as substrate to inhibition of P-gp in human MCF7/DX1 cells using NBD-Aba as substrate; format: cell-based
[11] = biological target: T1, ATP-dependent translocase ABCB1; assay: Inhibition of P-gp in human MCF7/DX1 cells assessed as cellular accumulation of NBD-Aba up to 100 uM after 30 mins by flow cytometry; format: cell-based; conditions: mcf7/dx1, 0.5 h; procedure, shortened: as §2
[12] = biological target: T1, ATP-dependent translocase ABCB1; assay: Inhibition of P-gp in human MCF7/DX1 cells assessed as cellular accumulation of [3H]-daunomycin up to 100 uM after 30 mins by scintillation counting analysis; format: cell-based; conditions: mcf7/dx1, 40 min, in the assay text read “40 mins” for “30 mins”; procedure, shortened: as §3
[13] = biological target: T1, ATP-dependent translocase ABCB1; assay: Inhibition of P-gp in human MCF7/DX1 cells assessed as cellular accumulation of doxorubicin up to 100 uM after 30 mins by flow cytometry; format: cell-based; conditions: mcf7/dx1, 0.5 h; procedure, shortened: as §2
[14] = biological target: T1, ATP-dependent translocase ABCB1; assay: Inhibition of P-gp in human MCF7/DX1 cells assessed as cellular accumulation of BODIPY-prazosin up to 100 uM after 30 mins by flow cytometry; format: cell-based; conditions: mcf7/dx1, 0.5 h; procedure, shortened: as §2

T1 sequence (P08183 whole entry): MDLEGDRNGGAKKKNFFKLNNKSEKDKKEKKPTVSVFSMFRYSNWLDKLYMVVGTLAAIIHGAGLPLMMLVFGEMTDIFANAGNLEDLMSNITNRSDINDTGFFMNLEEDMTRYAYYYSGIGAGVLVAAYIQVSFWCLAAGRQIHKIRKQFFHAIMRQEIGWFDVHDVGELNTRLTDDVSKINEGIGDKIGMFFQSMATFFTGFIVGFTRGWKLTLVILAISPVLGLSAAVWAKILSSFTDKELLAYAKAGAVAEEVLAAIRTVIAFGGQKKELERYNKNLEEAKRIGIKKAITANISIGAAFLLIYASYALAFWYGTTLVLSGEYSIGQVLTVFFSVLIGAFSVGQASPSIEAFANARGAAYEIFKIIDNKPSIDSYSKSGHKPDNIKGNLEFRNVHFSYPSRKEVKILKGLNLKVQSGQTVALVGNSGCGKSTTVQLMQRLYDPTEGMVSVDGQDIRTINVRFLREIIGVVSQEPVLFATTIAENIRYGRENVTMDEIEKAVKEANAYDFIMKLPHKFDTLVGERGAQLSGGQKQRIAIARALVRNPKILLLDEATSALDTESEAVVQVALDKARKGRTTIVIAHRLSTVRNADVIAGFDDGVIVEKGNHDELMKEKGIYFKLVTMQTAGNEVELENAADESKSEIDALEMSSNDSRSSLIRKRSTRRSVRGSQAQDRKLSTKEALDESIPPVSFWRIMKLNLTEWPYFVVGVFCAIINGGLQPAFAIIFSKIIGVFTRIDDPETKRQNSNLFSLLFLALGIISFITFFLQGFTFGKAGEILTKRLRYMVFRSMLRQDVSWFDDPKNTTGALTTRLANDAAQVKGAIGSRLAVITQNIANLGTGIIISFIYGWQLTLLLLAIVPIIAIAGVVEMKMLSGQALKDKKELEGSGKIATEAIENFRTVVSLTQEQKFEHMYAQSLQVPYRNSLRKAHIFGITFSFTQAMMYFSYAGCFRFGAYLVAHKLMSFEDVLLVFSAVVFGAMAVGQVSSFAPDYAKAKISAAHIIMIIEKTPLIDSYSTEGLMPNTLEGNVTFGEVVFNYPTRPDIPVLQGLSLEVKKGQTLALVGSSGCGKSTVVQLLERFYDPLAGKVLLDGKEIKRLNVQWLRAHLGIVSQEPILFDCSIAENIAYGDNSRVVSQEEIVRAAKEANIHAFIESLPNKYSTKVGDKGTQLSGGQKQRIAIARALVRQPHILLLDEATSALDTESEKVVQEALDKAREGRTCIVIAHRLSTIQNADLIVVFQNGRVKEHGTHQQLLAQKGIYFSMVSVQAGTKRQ
Sequence of P-gp (ABCB1) (P08183 whole entry): as above

Nc1nc(NC2CC2)c2ncn([C@H]3C=C[C@@H](COC(=O)CCC(=O)OC[C@@H]4C=C[C@H](n5cnc6c(NC7CC7)nc(N)nc65)C4)C3)c2n1
IC50 [1]: 50000 nM
inhibition (INH) [1]: Dose-dependent effect

Nc1nc(NC2CC2)c2ncn([C@H]3C=C[C@@H](COC(=O)CCCCCC(=O)OC[C@@H]4C=C[C@H](n5cnc6c(NC7CC7)nc(N)nc65)C4)C3)c2n1
IC50 [2]: 4100 nM
IC50 [3]: 10500 nM
inhibition (INH) [3]: Dose-dependent effect
IC50 [1]: 7700 nM
inhibition (INH) [1]: Dose-dependent effect

Nc1nc(NC2CC2)c2ncn([C@H]3C=C[C@@H](COC(=O)CCCCCCCC(=O)OC[C@@H]4C=C[C@H](n5cnc6c(NC7CC7)nc(N)nc65)C4)C3)c2n1
IC50 [2]: 3800 nM
IC50 [3]: 2600 nM
inhibition (INH) [3]: Dose-dependent effect
IC50 [1]: 2600 nM
inhibition (INH) [1]: Dose-dependent effect

Nc1nc(NC2CC2)c2ncn([C@H]3C=C[C@@H](COC(=O)CCCCCCCCC(=O)OC[C@@H]4C=C[C@H](n5cnc6c(NC7CC7)nc(N)nc65)C4)C3)c2n1
INH [4]: 12.8 µM
inhibition (INH) [5]: Active
selectivity ratio (P-gp (ABCB1)): 3
INH [6]: 9.2 µM
INH [7]: 5.1 µM
IC50 [8]: 240 nM
inhibition (INH) ([8]; human, sf9, 10 min): Dose-dependent effect
IC50 [2]: 3600 nM
IC50 [3]: 2100 nM
inhibition (INH) [3]: Dose-dependent effect
IC50 [1]: 2300 nM
inhibition (INH) [1]: Dose-dependent effect
INH [9]: 11.8 µM
Ratio [10]: 6

Nc1nc(NC2CC2)c2ncn([C@H]3C=C[C@@H](COC(=O)CCCCCCCCCCC(=O)OC[C@@H]4C=C[C@H](n5cnc6c(NC7CC7)nc(N)nc65)C4)C3)c2n1
IC50 [2]: 1100 nM
IC50 [3]: 1800 nM
inhibition (INH) [3]: Dose-dependent effect
IC50 [1]: 1400 nM
inhibition (INH) [1]: Dose-dependent effect

Nc1nc(NC2CC2)c2ncn([C@H]3C=C[C@@H](CO)C3)c2n1 [ABACAVIR]
inhibition (INH) [11]: Not Active
inhibition (INH) [12]: Not Active
inhibition (INH) [13]: Not Active
IC50 [2]: > 500000 nM
IC50 [3]: > 500000 nM
IC50 [1]: > 500000 nM
inhibition (INH) [14]: Not Active

From ChEMBL document CHEMBL3217676, “Homodimers of the Antiviral Abacavir as Modulators of P-glycoprotein Transport in Cell Culture: Probing Tether Length” (Medchemcomm, 2013)
